molecular target: T1, Ectonucleotide pyrophosphatase/phosphodiesterase family member 1 (Homo sapiens, UniProt P22413); experiment: Inhibition of human NPP1 using p-Nph-5'-TMP as substrate
T1 sequence (P22413 whole entry): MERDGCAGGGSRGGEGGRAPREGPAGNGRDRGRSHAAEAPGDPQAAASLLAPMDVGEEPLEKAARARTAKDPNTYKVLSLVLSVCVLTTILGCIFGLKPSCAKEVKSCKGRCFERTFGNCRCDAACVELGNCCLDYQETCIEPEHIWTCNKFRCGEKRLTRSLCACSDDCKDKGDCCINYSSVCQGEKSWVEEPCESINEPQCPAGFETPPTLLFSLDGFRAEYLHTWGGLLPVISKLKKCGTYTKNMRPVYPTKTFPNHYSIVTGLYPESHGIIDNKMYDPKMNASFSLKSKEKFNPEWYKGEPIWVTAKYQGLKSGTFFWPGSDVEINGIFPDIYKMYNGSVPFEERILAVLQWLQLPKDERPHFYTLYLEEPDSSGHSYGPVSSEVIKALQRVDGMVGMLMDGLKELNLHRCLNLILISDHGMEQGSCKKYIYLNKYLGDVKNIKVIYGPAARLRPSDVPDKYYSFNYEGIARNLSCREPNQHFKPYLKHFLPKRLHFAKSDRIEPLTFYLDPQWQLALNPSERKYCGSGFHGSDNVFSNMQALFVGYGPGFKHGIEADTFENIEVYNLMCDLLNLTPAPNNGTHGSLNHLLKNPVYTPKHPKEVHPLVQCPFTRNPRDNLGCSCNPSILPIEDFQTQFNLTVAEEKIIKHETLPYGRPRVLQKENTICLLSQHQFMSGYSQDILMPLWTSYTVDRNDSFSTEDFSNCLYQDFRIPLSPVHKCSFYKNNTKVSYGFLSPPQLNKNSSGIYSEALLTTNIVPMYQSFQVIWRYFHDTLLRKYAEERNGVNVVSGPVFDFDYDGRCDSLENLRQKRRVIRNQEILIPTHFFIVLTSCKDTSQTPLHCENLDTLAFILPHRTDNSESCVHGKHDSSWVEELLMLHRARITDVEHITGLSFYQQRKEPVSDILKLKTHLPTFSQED

SMILES | Ki [µM]
COc1ccc(NC(=O)CSc2nc3cc(Br)cnc3[nH]2)cc1OC | 0.192
COc1ccc(NC(=O)CSc2nc3c(=O)[nH]cnc3[nH]2)cc1OC | 0.02
COc1ccc(NC(=O)CSc2nc3nccnc3[nH]2)cc1OC | 0.131
COc1ccc(NC(=O)CSc2nc3c(N)nc(SC)nc3[nH]2)cc1OC | 0.152
COc1ccc(NC(=O)CSc2nc3cnccc3[nH]2)cc1OC | 0.0442
COc1ccc(NC(=O)CSc2nc3c(N)ncnc3[nH]2)cc1OC | 0.005
COc1ccc(NC(=O)CSc2nc3c(SC)nc(N)nc3[nH]2)cc1OC | 3.65
COc1ccc(NC(=O)CSc2nc3c(N)nc(N)nc3[nH]2)cc1OC | 3.48
CCOc1nc(N)nc2[nH]c(SCC(=O)Nc3ccc(OC)c(OC)c3)nc12 | 1.01
COc1ccc(NC(=O)CSc2nc3c(=O)[nH]c(=O)[nH]c3[nH]2)cc1OC | 0.0358
COc1ccc(NC(=O)CSc2nc3c(OC)nc(N)nc3[nH]2)cc1OC | 8.04
COc1ccc(NC(=O)CSc2nc3ccc[nH]c-3n2)cc1OC | 0.217
COc1ccc(NC(=O)CSc2nc3cncnc3[nH]2)cc1OC | 0.281
COc1ccc(NC(=O)CSc2nc3c(OC(C)C)nc(N)nc3[nH]2)cc1OC | 11
COc1ccc(NC(=O)CSc2nc3c(C)ccnc3[nH]2)cc1OC | 0.127
COc1ccc(NC(=O)CSc2nc3cc(Cl)cnc3[nH]2)cc1OC | 0.137

molecular target: T2, Ectonucleotide pyrophosphatase/phosphodiesterase family member 1 (Homo sapiens) (UniProt P22413); experiment: Inhibition of human NPP1 using p-Nph-5'-TMP as substrate at 10 uM
T2 sequence (whole entry): T1 sequence (P22413 whole entry)
Method in brief: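 Single-point screen at 10 μM compound against soluble human NPP1 (20 ng), 400 μM p-Nph-5′-TMP, 50 mM Tris pH 9.0, 1 mM CaCl2, 200 μM ZnCl2, 37 °C 15 min, NaOH stop; percent inhibition from p-nitrophenolate absorbance at 400 nm; compounds in DMSO (10 mM stock).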

SMILES | inhibition [%]
O=C(CSc1nc2cccnc2[nH]1)Nc1ccc(F)cc1 | 30
COc1ccc(NC(=O)CSc2nc3ccc(N4CCOCC4)nc3[nH]2)cc1OC | 45
COc1ccc(CNC(=O)CSc2nc3cccnc3[nH]2)cc1OC | 0
COc1ccc(NC(=O)CCSc2nc3cccnc3[nH]2)cc1OC | 13
COc1ccc(OC)c(NC(=O)CSc2nc3cccnc3[nH]2)c1 | 12
O=C(CSc1nc2cccnc2[nH]1)Nc1cccc(Br)c1 | 23
Cc1ccc(NC(=O)CSc2nc3cccnc3[nH]2)cc1C | 11
COc1ccc(NS(=O)(=O)CSc2nc3ncccc3[nH]2)cc1OC | 50
O=C(CSc1nc2cccnc2[nH]1)Nc1ccccc1F | 13
COc1ccc(NC(=O)CSc2nc3ccc(SC)nc3[nH]2)cc1OC | 59
COc1ccc(NC(=O)CSc2nc3ccc(N4CCN(C)CC4)nc3[nH]2)cc1OC | 35
COc1ccccc1NC(=O)CSc1nc2ccc[nH]c-2n1 | 21
O=C(CSc1nc2cccnc2[nH]1)Nc1ccccc1 | 30
COc1ccc(NC(=O)CSc2ncc[nH]2)cc1OC | 64
CN(C)c1ccc(NC(=O)CSc2nc3cccnc3[nH]2)cc1 | 23
COc1ccc(NC(=O)CSc2nc3c(=O)n(C)c(=O)n(C)c3[nH]2)cc1OC | 23
COc1ccc(NC(=O)CSc2nc3ccc(OCC(F)(F)F)nc3[nH]2)cc1OC | 61

SMILES | inhibition [%]
CCn1c(=O)[nH]c(=O)c2nc(SCC(=O)Nc3ccc(OC)c(OC)c3)[nH]c21 | 43
COc1ccc(NC(=O)CSc2nc3ccc(N4CCCCC4)nc3[nH]2)cc1OC | 27
COc1ccc(NC(=O)CSc2nc3ccccc3[nH]2)cc1OC | 34
Cc1cccc(C)c1NC(=O)CSc1nc2cccnc2[nH]1 | 19
COc1ccc(NC(=O)CSc2nc3cccnc3[nH]2)c(OC)c1 | 8
O=C(CSc1nc2cccnc2[nH]1)Nc1ccccc1Cl | 19
O=C(CSc1nc2cccnc2[nH]1)Nc1ccc(Cl)c(Cl)c1 | 10
N#Cc1cccc(NC(=O)CSc2nc3cccnc3[nH]2)c1 | 45
CC(=O)c1cccc(NC(=O)CSc2nc3cccnc3[nH]2)c1 | 50
COc1cccc(NC(=O)CSc2nc3cccnc3[nH]2)c1 | 30
COc1ccc(NC(=O)C(C)Sc2nc3cccnc3[nH]2)cc1OC (centres undefined) | 6
COc1cc(NC(=O)CSc2nc3cccnc3[nH]2)cc(OC)c1 | 38
COc1ccc(NC(=O)CSc2nc3cccnc3[nH]2)cc1 | 48
CCOC(=O)c1cccc(NC(=O)CSc2nc3cccnc3[nH]2)c1 | 15
Cc1ccc(NC(=O)CSc2nc3cccnc3[nH]2)c(Cl)c1 | 2
COc1ccc(NC(=O)CSc2nc3ccc(N(C)C)nc3[nH]2)cc1OC | 58
O=C(CSc1nc2cccnc2[nH]1)Nc1ccc(Cl)cc1 | 17

molecular target: T1, Ectonucleotide pyrophosphatase/phosphodiesterase family member 1; experiment: Competitive inhibition of human NPP1 using p-Nph-5'-TMP as substrate by Lineweaver-Burk plot analysis

SMILES | Ki [µM]
COc1ccc(NC(=O)CSc2nc3cc(Br)cnc3[nH]2)cc1OC | 0.192
COc1ccc(NC(=O)CSc2nc3c(=O)[nH]cnc3[nH]2)cc1OC | 0.02
COc1ccc(NC(=O)CSc2nc3nccnc3[nH]2)cc1OC | 0.131
COc1ccc(NC(=O)CSc2nc3c(N)nc(SC)nc3[nH]2)cc1OC | 0.152
COc1ccc(NC(=O)CSc2nc3cnccc3[nH]2)cc1OC | 0.0442
COc1ccc(NC(=O)CSc2nc3c(N)ncnc3[nH]2)cc1OC | 0.005
COc1ccc(NC(=O)CSc2nc3c(SC)nc(N)nc3[nH]2)cc1OC | 3.65
COc1ccc(NC(=O)CSc2nc3c(N)nc(N)nc3[nH]2)cc1OC | 3.48
CCOc1nc(N)nc2[nH]c(SCC(=O)Nc3ccc(OC)c(OC)c3)nc12 | 1.01
COc1ccc(NC(=O)CSc2nc3c(=O)[nH]c(=O)[nH]c3[nH]2)cc1OC | 0.0358
COc1ccc(NC(=O)CSc2nc3c(OC)nc(N)nc3[nH]2)cc1OC | 8.04
COc1ccc(NC(=O)CSc2nc3ccc[nH]c-3n2)cc1OC | 0.217
COc1ccc(NC(=O)CSc2nc3cncnc3[nH]2)cc1OC | 0.281
COc1ccc(NC(=O)CSc2nc3c(OC(C)C)nc(N)nc3[nH]2)cc1OC | 11
COc1ccc(NC(=O)CSc2nc3c(C)ccnc3[nH]2)cc1OC | 0.127
COc1ccc(NC(=O)CSc2nc3cc(Cl)cnc3[nH]2)cc1OC | 0.137

molecular target: T1, Ectonucleotide pyrophosphatase/phosphodiesterase family member 1; experiment: Competitive inhibition of human NPP1 using ATP as substrate by Lineweaver-Burk plot analysis

SMILES | Ki [µM]
COc1ccc(NC(=O)CSc2nc3cc(Br)cnc3[nH]2)cc1OC | 10.8
COc1ccc(NC(=O)CSc2nc3c(=O)[nH]cnc3[nH]2)cc1OC | 14.3
COc1ccc(NC(=O)CSc2nc3nccnc3[nH]2)cc1OC | 30.2
COc1ccc(NC(=O)CSc2nc3c(N)nc(SC)nc3[nH]2)cc1OC | 26.7
COc1ccc(NC(=O)CSc2nc3cnccc3[nH]2)cc1OC | 29.2
COc1ccc(NC(=O)CSc2nc3c(N)ncnc3[nH]2)cc1OC | 18
COc1ccc(NC(=O)CSc2nc3c(SC)nc(N)nc3[nH]2)cc1OC | 67.9
COc1ccc(NC(=O)CSc2nc3c(N)nc(N)nc3[nH]2)cc1OC | 78
CCOc1nc(N)nc2[nH]c(SCC(=O)Nc3ccc(OC)c(OC)c3)nc12 | 33.6
COc1ccc(NC(=O)CSc2nc3c(=O)[nH]c(=O)[nH]c3[nH]2)cc1OC | 22.5
COc1ccc(NC(=O)CSc2nc3c(OC)nc(N)nc3[nH]2)cc1OC | 42.2
COc1ccc(NC(=O)CSc2nc3ccc[nH]c-3n2)cc1OC | 22.3
COc1ccc(NC(=O)CSc2nc3cncnc3[nH]2)cc1OC | 15.7
COc1ccc(NC(=O)CSc2nc3c(OC(C)C)nc(N)nc3[nH]2)cc1OC | 89.7
COc1ccc(NC(=O)CSc2nc3c(C)ccnc3[nH]2)cc1OC | 7.59
COc1ccc(NC(=O)CSc2nc3cc(Cl)cnc3[nH]2)cc1OC | 9.78

molecular target: Autotaxin (Homo sapiens, UniProt Q13822); experiment: Competitive inhibition of human NPP2 using lysophosphotidylcholine as substrate

SMILES | Ki [µM]
COc1ccc2nc(SCC(=O)Nc3ccc(OC)c(OC)c3)[nH]c2n1 | 71.2

molecular target: T3, Ectonucleotide pyrophosphatase/phosphodiesterase family member 3 (Homo sapiens, UniProt O14638); experiment: Competitive inhibition of human NPP3 using ATP as substrate
T3 sequence (O14638 whole entry): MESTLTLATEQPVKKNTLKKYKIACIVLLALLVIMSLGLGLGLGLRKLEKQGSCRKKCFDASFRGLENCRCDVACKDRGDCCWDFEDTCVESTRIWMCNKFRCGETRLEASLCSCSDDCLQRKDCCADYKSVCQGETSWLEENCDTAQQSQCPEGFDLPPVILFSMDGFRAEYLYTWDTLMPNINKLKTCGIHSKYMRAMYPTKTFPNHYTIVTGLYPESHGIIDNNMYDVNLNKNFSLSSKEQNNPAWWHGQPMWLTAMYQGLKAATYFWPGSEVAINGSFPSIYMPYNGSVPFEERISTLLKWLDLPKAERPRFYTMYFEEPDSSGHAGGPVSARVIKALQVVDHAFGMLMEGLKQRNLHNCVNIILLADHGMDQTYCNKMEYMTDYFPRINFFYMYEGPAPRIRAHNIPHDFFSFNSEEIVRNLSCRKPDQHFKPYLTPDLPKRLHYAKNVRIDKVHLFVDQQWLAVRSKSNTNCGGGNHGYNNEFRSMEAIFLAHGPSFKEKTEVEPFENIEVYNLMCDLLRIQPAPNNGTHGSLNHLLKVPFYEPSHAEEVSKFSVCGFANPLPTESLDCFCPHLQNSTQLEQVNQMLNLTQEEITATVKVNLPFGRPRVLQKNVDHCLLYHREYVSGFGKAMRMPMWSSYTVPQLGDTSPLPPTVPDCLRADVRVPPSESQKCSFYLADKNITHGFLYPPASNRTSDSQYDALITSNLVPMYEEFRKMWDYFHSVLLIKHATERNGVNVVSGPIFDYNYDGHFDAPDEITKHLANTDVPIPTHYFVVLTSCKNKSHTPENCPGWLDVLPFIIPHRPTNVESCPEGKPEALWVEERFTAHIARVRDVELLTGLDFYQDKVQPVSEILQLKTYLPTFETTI

SMILES | Ki [µM]
COc1ccc2nc(SCC(=O)Nc3ccc(OC)c(OC)c3)[nH]c2n1 | 68.1

— ChEMBL document CHEMBL3351503, “Imidazopyridine- and purine-thioacetamide derivatives: potent inhibitors of nucleotide pyrophosphatase/phosphodiesterase 1 (NPP1)” (J Med Chem, 2014)
